# Key:
# Type in all cases: functional
# [1] = test system: HT-29; experiment: Induction of GCL expression in human HT-29 cells at 6.4 uM after 24 hrs by Western blotting method
# Procedure, shortened: (§1)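 HT29 whole-cell lysates in Hepes/KOH pH 7.5 with EDTA, KCl, NP40, DTT, protease inhibitors; 50 µg protein on 10–15% SDS-PAGE, nitrocellulose, overnight 4°C primary antibody (GCL 1:500, HO-1 1:1000), HRP secondary, chemiluminescence. Bands normalized to GAPDH (1:10 000), DMSO ratio set at 1.00; representative of three independent experiments.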
# [2] = test system: HT-29; experiment: Induction of HO1 expression in human HT-29 cells at 10 uM after 4 hrs by Western blotting method; procedure, shortened: as §1
# [3] = test system: HT-29; experiment: Induction of NQO1 expression in human HT-29 cells at 10 uM after 4 hrs by Western blotting method
# Procedure, shortened: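 Whole-cell lysates from treated HT29 cells in pH 7.5 Hepes/KOH buffer with EDTA, KCl, Igepal, DTT and protease inhibitors. 50 µg protein run on 10-15% SDS-PAGE and transferred to nitrocellulose. Probed overnight at 4°C with anti-HO-1 (1:1 000), anti-NQO1 (1:1 000) or anti-GCL (1:500), then HRP secondary for 45 min and chemiluminescence. Bands normalized to GAPDH (1:10 000), with the DMSO ratio set to 1.00. Representative of three experiments.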
# [4] = test system: HT-29; experiment: Induction of GCL expression in human HT-29 cells at 3.8 uM after 6 hrs by Western blotting method; procedure, shortened: as §1
smiles,measurement,setting,value
Cc1ccc(/C=C2\S/C(=N\c3csc(-c4ccc(Cl)cc4)c3)NC2=O)cc1,fold change (FC),[1],0.97
COc1ccc(/C=C2\S/C(=N\c3csc(-c4ccc(Cl)cc4)c3)NC2=O)cc1OC,fold change (FC),[2],1
same,fold change (FC),[3],1.26
COc1ccc(/C=C2\S/C(=N\c3csc(-c4ccc(Cl)cc4)c3)NC2=O)cc1,fold change (FC),[4],1.69

# From ChEMBL document CHEMBL3414496, “Synthesis and biological evaluation of novel 2-heteroarylimino-1,3-thiazolidin-4-ones as potential anti-tumor agents” (Eur J Med Chem, 2015)
